Reference: PMC9465827 (ACS Medicinal Chemistry Letters, 2022)
In brackets after ≈: the same amount, converted by molar mass.

How the values were obtained:
[1] = tested on: Madin-Darby canine kidney (MDCK) cells with canine MDR1 knocked out; experiment: MDCK permeability assay; format: in vitro ADME; details: apical to basolateral direction
How it was run: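 MDCK cells with endogenous canine MDR1 knocked out. Transport of the test compound was measured in the apical-to-basolateral direction. Permeability was reported in 10^-6 cm/s. Data were accepted only when compound recovery was 70%-130%.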

Kinetic solubility = format: physicochemical; details: PBS buffer, pH 7.4, aqueous buffer, kinetic from dmso stock

O=C(Cn1ccnc1)Nc1ccc(C2CCCCC2)cc1 [1c]
permeability (passive diffusion rate), level in words [1]: high

CC(=O)N1CC(C(=O)Nc2ccc(C3CCCCC3)cc2)C1 [1i]
permeability (passive diffusion rate), level in words [1]: high

CN(Cc1cccnc1)C(=O)c1ccc(C2CCCCC2)cc1 [2c']
permeability (passive diffusion rate), level in words [1]: highly permeable

O=C(Nc1ccc([C@H]2[C@@H](F)[C@@H](F)C[C@@H](F)[C@H]2F)cc1)c1cn[nH]c1 [J-1b]
solubility kinetic at 24 h (Kinetic solubility): 136 µM (≈ 46.4 µg/mL)

CN(Cc1cccnc1)C(=O)c1ccc([C@H]2[C@@H](F)[C@@H](F)C[C@@H](F)[C@H]2F)cc1 [J-2c']
permeability (passive diffusion rate), level in words [1]: highly permeable
